Most compounds without a hit are left out; they make up all but 2.6% or so of the library.
VLA-4 inh: inhibition in a human VLA-4 binding assay | VLA-4 expressing cells, ligand binding flow cytometry | inhibition, % (about 7 µM as worked out from the volumes in the protocol) | hit rate 0.2% among 330,000 | AID 2557; in the data active means inhibition above about 50%
Platelet DG rel: platelet dense granule release activity. human platelet-rich plasma, SFLLRN dense granule ATP release, luminescence. inhibition, %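 (compounds screened at 7.5 µM in platelet-rich plasma)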. hit rate 0.22% among 300,000;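 active means mean replicate score, as percent of positive control, at or above 50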
TAAR1 ag: agonists of human TAAR1; Q96RJ0; CHO RD-HGA16 TAAR1, Fluo-8 calcium fluorescence; vehicle wells 0%, saturating PEA agonist 100%; activation, % at 3 µM; hit rate 0.99% among 360,000;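 active means activation above the mean activation of all test compounds in the run plus 3 SD, cut at about 38% in these data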
Target sequence (Q96RJ0 whole entry, looked up): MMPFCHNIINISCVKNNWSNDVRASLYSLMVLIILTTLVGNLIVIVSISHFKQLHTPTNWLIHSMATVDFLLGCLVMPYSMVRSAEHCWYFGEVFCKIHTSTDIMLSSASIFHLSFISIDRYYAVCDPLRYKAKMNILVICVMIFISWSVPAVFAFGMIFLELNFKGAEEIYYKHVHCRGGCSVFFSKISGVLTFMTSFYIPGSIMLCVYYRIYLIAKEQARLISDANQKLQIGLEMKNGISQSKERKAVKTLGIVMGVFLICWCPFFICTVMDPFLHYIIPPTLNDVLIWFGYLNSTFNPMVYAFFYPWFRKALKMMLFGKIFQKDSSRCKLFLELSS
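System: CHO-derived RD-HGA16 cells with stable Gα16 and human TAAR1. Times: 17-24 h plating, Fluo-8 75 min 37 °C, 30 min RT. Measured by: calcium-sensitive Fluo-8 signal, excitation 470-495, emission 515-575 nm. Read-out basis: % activation relative to PEA EC100 response. Control set: DMSO and PEA EC100. Repeats: no replicates (n 1).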
Rce1 inh: inhibitors of yeast Ras-converting enzyme; hit rate 0.27% among 290,000; yeast membranes, quenched prenylated peptide cleavage fluorescence; calls only;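 active means fall in fluorescence gain of 50% or more versus controls, with final raw signal at or below 3038400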
Target sequence (Q03530 whole entry, looked up): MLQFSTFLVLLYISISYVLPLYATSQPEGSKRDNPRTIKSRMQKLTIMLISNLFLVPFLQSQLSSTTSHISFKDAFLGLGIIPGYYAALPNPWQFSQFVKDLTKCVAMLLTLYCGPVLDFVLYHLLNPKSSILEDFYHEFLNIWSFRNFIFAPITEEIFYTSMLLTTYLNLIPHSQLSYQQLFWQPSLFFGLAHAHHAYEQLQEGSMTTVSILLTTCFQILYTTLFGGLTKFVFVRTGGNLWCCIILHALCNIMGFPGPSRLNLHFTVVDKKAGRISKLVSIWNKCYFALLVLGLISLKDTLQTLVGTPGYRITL
TAAR1 antagonist: human TAAR1 antagonism; Q96RJ0; CHO RD-HGA16 TAAR1, Fluo-8 calcium fluorescence, antagonist; inhibition, % at 3 µM; hit rate 1.5% among 360,000;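 active means inhibition above a per-plate cutoff, the mean inhibition of test compounds on that plate plus 3 SD, cut at about 49% in these data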
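Test system – hTAAR1-expressing CHO RD-HGA16 cells, Gα16-coupled · Reagent – β-PEA at EC80 concentration, post-compound challenge · Compound dosing – 3 µM, single point · Timing – 140 s kinetic read after compound, 140 s after agonist · Detection – Fluo-8 intracellular calcium dye fluorescence, real-time kinetic reads · Control set – DMSO and EC80 PEA controls · Repeats – n of 1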
TAAR1 ag confirm: confirmation of human TAAR1 agonists. AID 651783. activation, % at 3 µM. shares compounds with TAAR1 ag. CHO RD-HGA16 TAAR1, Fluo-8 calcium fluorescence; scaled: DMSO 0%, maximal phenethylamine 100%. hit rate 82% among 2,400;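 active means activation above a cutoff set at the run's mean compound activation plus 3 SD, cut at about 39% in these data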
Ga16 nonsel ag: nonselective agonist in parental cells, TAAR1 agonist counter-screen | hit rate 50% among 2,400 | activation, % at 3 µM | CHO-Ga16 parental, Fluo-8 calcium fluorescence; normalized to maximal ATP response, DMSO zero | shares compounds with TAAR1 ag;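 active means activation above the run cutoff, the mean activation over all tested wells plus 3 SD, cut at about 12% in these data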
TAAR1 desens: human TAAR1 agonist that also desensitizes the receptor | hit rate 46% among 2,400 | inhibition, % at 3 µM | shares compounds with TAAR1 ag | CHO RD-HGA16 hTAAR1, Fluo-8 calcium, beta-PEA response inhibition;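 active means inhibition above the run cutoff, the mean inhibition of all test compounds plus 3 SD, cut at about 49% in these data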;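 further: beta-PEA stimulus applied at its EC80; loss of beta-PEA calcium signal after compound pretreatment read as receptor desensitization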
Ga16 antag count: nonselective Ga16 antagonism, counter-screen. shares compounds with TAAR1 ag. CHO-Ga16 ATP-induced calcium, Fluo-8 fluorescence. inhibition, % at 3 µM. hit rate 39% among 2,400. AID 651952;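 active means inhibition above the plate's mean compound inhibition plus 3 SD, computed per plate, cut at about 22% in these data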
Of the large screens only hits and unclear results are named; the others gave an inactive call (follow-up assays come after a bar, where shown).

CC1=C(C(=O)N2CCCCCC2)CC(CC(=O)NC2CCCC2)C(=O)N1CCC1=CCCCC1 (stereo not drawn)	none (no result: VLA-4 inh, Platelet DG rel, Rce1 inh)
CN1\C(=C/C=C/C=C/C=[N+](C)C)C(C)(C)c2ccccc21	TAAR1 ag 714.7, TAAR1 antagonist 109.4 (no result: VLA-4 inh) | TAAR1 ag confirm 80.8 | Ga16 nonsel ag 109.5 | TAAR1 desens 69.1 | Ga16 antag count 75.0
CCC(C)COC(c1ccccc1)(c1ccccc1)C(Oc1nc(C)cc(C)n1)C(=O)O (stereo not drawn)	TAAR1 ag 80.5 | TAAR1 ag confirm 128.3 | Ga16 nonsel ag 85.5 | TAAR1 desens inactive | Ga16 antag count inactive
NC(=O)c1ncn([C@@H]2O[C@H](C(=O)N[C@H](Cc3c[nH]c4ccccc34)C(=O)O)[C@@H](O)[C@H]2O)n1	none (no result: VLA-4 inh, Platelet DG rel, Rce1 inh)
CC(=O)Nc1ccc(NC(=O)C(=O)NCC(c2ccco2)N2CCc3ccccc3C2)cc1 (stereo not drawn)	TAAR1 ag 78 | TAAR1 ag confirm 93 | Ga16 nonsel ag inactive | TAAR1 desens inactive | Ga16 antag count inactive
Cc1ccc(C(=O)CSC2=C(C#N)C(c3ccco3)CC(=O)N2)c(C)c1 (stereo not drawn)	TAAR1 ag 73.9 | TAAR1 ag confirm 48.0 | Ga16 nonsel ag 25.3 | TAAR1 desens inactive | Ga16 antag count 23.6
O=C(NCc1cccnc1)c1cc(C2CCCCN2C(=O)OCCF)on1 (stereo not drawn)	none (no result: VLA-4 inh, Platelet DG rel, Rce1 inh)
O=C(NCCc1ccccc1)/C(=C\c1ccc([N+](=O)[O-])cc1)NC(=O)c1ccco1	none
OCC1(Cc2ccccc2F)CCCN(CC2CCCCC2)C1 (stereo not drawn)	none
Cc1ccccc1-n1nnnc1SCC(=O)c1c(N)n(C)c(=O)n(C)c1=O	TAAR1 ag 92.5 (no result: VLA-4 inh) | TAAR1 ag confirm 130.3 | Ga16 nonsel ag 86.6 | TAAR1 desens inactive | Ga16 antag count inactive
COc1cccc(Cn2cccc(NC(=O)NC3CCCCC3)c2=O)c1	TAAR1 ag 51 | TAAR1 ag confirm inactive | Ga16 nonsel ag 17 | TAAR1 desens inactive | Ga16 antag count inactive
CC1C(=O)N(Cc2ccc(F)cc2)c2ccccc2N1C(=O)c1c(F)cccc1F (stereo not drawn)	none
O=C(NCc1ccc(F)cc1)c1[nH]c(C(F)(F)F)nc1-c1ccccc1	none (no result: VLA-4 inh, Platelet DG rel, Rce1 inh)
CCOC(=O)c1ccc(NC(=S)N2CCSC2c2ccc(OC)cc2)cc1 (stereo not drawn)	TAAR1 ag 92.6, TAAR1 antagonist 72.4 | TAAR1 ag confirm 82.8 | Ga16 nonsel ag 37.5 | TAAR1 desens 67.4 | Ga16 antag count 43.6
CC(=O)Nc1ccc(C(=O)N2CCCC(c3cc(C(=O)NCc4cccnc4)no3)C2)cc1 (stereo not drawn)	none (no result: VLA-4 inh, Platelet DG rel, Rce1 inh)
CCC1CCCCN1CCCNC(=O)c1ccc2nc(N3CCCCC3)sc2c1 (stereo not drawn)	none
Oc1cc2c(cc1CN1CCc3ccccc3C1)OCO2	TAAR1 ag 68.5 | TAAR1 ag confirm inactive | Ga16 nonsel ag inactive | TAAR1 desens inactive | Ga16 antag count inactive
CCOC(=O)Cn1c(=O)oc2cc(S(=O)(=O)Nc3ccc(F)cc3)ccc21	TAAR1 ag 89 | TAAR1 ag confirm 109 | Ga16 nonsel ag 69 | TAAR1 desens 52 | Ga16 antag count 32
Nc1ccc(S(=O)(=O)Nc2ncccn2)cc1	none
CC(C)CC(N)c1csc(NC(=O)C(c2ccccc2)c2ccccc2)n1 (stereo not drawn)	TAAR1 ag 74.9, TAAR1 antagonist 66.2 (no result: VLA-4 inh, Platelet DG rel, Rce1 inh) | TAAR1 ag confirm 75.2 | Ga16 nonsel ag 33.6 | TAAR1 desens 72.7 | Ga16 antag count 50.1
O=C(c1ccccc1-c1ccccc1)N1CCN(c2ccccn2)CC1	none
ON1C(c2ccc(Cl)cc2Cl)N(O)[C@H]2CCCC[C@H]21 (stereo partly drawn)	none
FC(F)(F)c1ccccc1-n1c(CN2CCCCC2)n[nH]c1=S	none
COCCn1c(C)cc(C(=O)CSc2nc(C)cc(C)c2C#N)c1C	none
Cn1cc(CN2CCCC(C(=O)Nc3cccc(-c4cc5ccccc5[nH]4)c3)C2)cn1 (stereo not drawn)	none (no result: Rce1 inh)
Cn1c(-c2ccc3c(c2)OCO3)cnc1NC(=O)CCC(=O)NCCc1ccccc1	TAAR1 ag 47 (no result: Rce1 inh) | TAAR1 ag confirm 40 | Ga16 nonsel ag inactive | TAAR1 desens inactive | Ga16 antag count inactive
O=[N+]([O-])c1ccc(CNCc2cc(Cl)ccc2O)cc1	TAAR1 ag 51 (no result: Platelet DG rel, Rce1 inh) | TAAR1 ag confirm 60 | Ga16 nonsel ag 20 | TAAR1 desens inactive | Ga16 antag count inactive
C/C(NCCc1ccc(O)cc1)=C1/CCOC1=O	TAAR1 ag 83, TAAR1 antagonist 83 (no result: VLA-4 inh, Platelet DG rel, Rce1 inh) | TAAR1 ag confirm 91 | Ga16 nonsel ag inactive | TAAR1 desens 69 | Ga16 antag count inactive
O=C(NCCc1ccc(O)cc1)c1[nH]c(C(F)(F)F)nc1-c1ccccc1	TAAR1 ag 92, TAAR1 antagonist 69 (no result: VLA-4 inh, Platelet DG rel, Rce1 inh) | TAAR1 ag confirm 94 | Ga16 nonsel ag inactive | TAAR1 desens 90 | Ga16 antag count inactive
Cc1cccc(C(=O)NC(=S)Nc2ccccc2C(=O)O)c1	none
O=C(O)C1NCCc2ccccc21 (stereo not drawn)	TAAR1 ag 72.0 | TAAR1 ag confirm 67.0 | Ga16 nonsel ag inactive | TAAR1 desens inactive | Ga16 antag count inactive
COCC(C)N1C(=O)Cc2c1nc(N)c1c(N)nc(N3CCN(c4ccccc4F)CC3)c(C#N)c21 (stereo not drawn)	TAAR1 ag 52, TAAR1 antagonist 49 | TAAR1 ag confirm 49 | Ga16 nonsel ag 25 | TAAR1 desens 63 | Ga16 antag count 45
Cn1c(=O)oc2cc(S(=O)(=O)CCC(=O)NCCc3ccccc3)ccc21	TAAR1 ag 70 | TAAR1 ag confirm inactive | Ga16 nonsel ag inactive | TAAR1 desens inactive | Ga16 antag count inactive
COC(=O)N/N=C/c1ccccc1OCc1ccccc1	none
COc1ccc(-c2nc(NC(=O)c3ccco3)sc2C)cc1	none (no result: VLA-4 inh, Platelet DG rel, Rce1 inh)
CC(=O)Nc1cc(F)c2c(c1F)Cc1cc(F)ccc1-2	none (no result: VLA-4 inh, Platelet DG rel, Rce1 inh)
O=C(O)Cc1ccc(N2N=C(c3ccccc3)CC2=O)cc1	none (no result: VLA-4 inh, Platelet DG rel, Rce1 inh)
